This is a sample that favours compounds with a hit; in the whole collection about 1% have one here.
PDI turbidity = inhibitors of human PDI, primary screen, biochemical, turbidity, single point, plate reader | inhibition, % at 10 µM | actives 0.052% (n = 350,000) | PDI insulin aggregation turbidity, A650, 90 min | AID 588391, 2011;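 active = mean inhibition across replicates of 30% or more, whatever share of single replicates reach that level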
CAL PDZ FP-1 = CAL PDZ peptide-binding inhibitors, primary screen, biochemical, fluorescence polarization, Cer-tagged CAL PDZ, HTS | Golgi-associated PDZ and coiled-coil motif-containing protein (Homo sapiens), Q9HD26 | purified CAL PDZ, TMR-peptide fluorescence polarization, 1 h | inhibition, % at 20 µM | actives 0.02% (n = 330,000) | AID 504414, 2011;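 active = highest replicate inhibition of at least 40%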
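material = purified tagged CAL PDZ domain construct (CerCALP) | compound dosing = 20 µM, one dose | times = 1 h at RT | measured by = fluorescence polarization from S- and P-plane intensities, G-factor corrected | read-out = inhibition from polarization loss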
RAD52 inh = RAD52 DNA annealing inhibitors, primary screen, biochemical, FRET, single point, set 2 | DNA repair protein RAD52 homolog (Homo sapiens), P43351 | recombinant RAD52 DNA annealing, FRET fluorescence | inhibition, % at 18.7 µM | actives 0.46% (n = 360,000) | AID 651710, 2012;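 active = every replicate showing at least 50% inhibition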
Target sequence (P43351 whole entry, looked up): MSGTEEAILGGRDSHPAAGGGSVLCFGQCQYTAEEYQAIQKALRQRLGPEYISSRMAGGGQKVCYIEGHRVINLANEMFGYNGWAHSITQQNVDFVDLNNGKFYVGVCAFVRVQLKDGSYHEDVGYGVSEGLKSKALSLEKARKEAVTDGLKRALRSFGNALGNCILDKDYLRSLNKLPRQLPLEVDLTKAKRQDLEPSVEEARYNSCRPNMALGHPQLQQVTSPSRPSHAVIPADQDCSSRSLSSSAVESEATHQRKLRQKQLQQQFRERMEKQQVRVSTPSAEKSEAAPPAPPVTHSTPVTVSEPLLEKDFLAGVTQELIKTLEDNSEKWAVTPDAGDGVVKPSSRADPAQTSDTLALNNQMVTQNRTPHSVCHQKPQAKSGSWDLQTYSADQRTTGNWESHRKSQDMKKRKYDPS
CAL PDZ FP-2 = untagged CAL PDZ binding inhibitors, primary screen, biochemical, fluorescence polarization, HTS. actives 0.92% (n = 300,000). inhibition, % at 24.9 µM. Golgi-associated PDZ and coiled-coil motif-containing protein (Homo sapiens), Q9HD26. purified CAL PDZ, TMR-peptide fluorescence polarization, 1 h;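 active = mean inhibition of at least 30% with at least half of replicates also reaching 30%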
ERp5 block = inhibitors of ERp5-driven insulin aggregation, primary screen, biochemical, turbidity, absorbance 650 nm, single point. inhibition, % at 9.99 µM. AID 651711, 2012. Protein disulfide-isomerase A6 (Homo sapiens), Q15084. actives 0.05% (n = 350,000). 90 min;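 active = mean replicate inhibition above about 25%, with every replicate also reaching it, limit read from the data, passing the limit was not always enough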
RAD54 branch = inhibitors of human RAD54 branch migration, primary screen, biochemical, fluorescence, single point; actives 0.14% (n = 360,000); AID 602329, 2012; DNA repair and recombination protein RAD54-like (Homo sapiens), Q92698; RAD54 Holliday junction branch migration, FAM/BHQ fluorescence; inhibition, % at 10.4 µM;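 active = mean normalized replicate activity at least 40 and at least half of replicates scoring 40 or more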;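 also: inhibitors cause a drop in the FAM fluorescence signal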
RAD52 DNA ctr = DNA-binding compounds via dye displacement, dose response, artefact control for RAD52 inhibitor project, biochemical, fluorescence polarization, cherry-pick | AC50, µM | actives 8% (n = 1,000) | shares compounds with RAD52 inh | AID 652128, 2013 | Salmon sperm DNA/acridine orange FP displacement;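 active = fitted half-maximal concentration for signal loss at or below twice the highest dose tested, in every separate run, actives reach about 64 µM in these data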
Numbers stand for hits; – = inactive; ? = inconclusive; · = no result shown; ! = not active in a repeat.

SMILES | PDI turbidity | CAL PDZ FP-1 | RAD52 inh | CAL PDZ FP-2 | ERp5 block | RAD54 branch | RAD52 DNA ctr
CC(C)CNc1nc(S(=O)(=O)c2ccccc2)c(Cl)s1 | – | – | – | – | – | – | ·
CCN(CC)CCNC(=O)C(=O)Nc1cc2c3c(c1)CC(=O)N3CCC2 | – | – | 55.0 | – | – | – | –
CCN1CCN(Cc2ccc(NC(=O)c3cc(NC(=O)c4nccnc4N)cc(OC)c3)cc2C(F)(F)F)CC1 | – | – | – | – | – | – | ·
c1cncc(-c2nc(NCCCN3CCOCC3)c3c4c(sc3n2)CCC4)c1 | – | – | 62 | – | – | · | –
O=C(C[C@@H]1C[C@H]2c3cc(NC(=O)CC4CC4)ccc3O[C@H]2[C@@H](CO)O1)NCc1ccccc1F | · | · | – | · | – | – | ·
O=C(O)c1ccccc1NS(=O)(=O)c1cccc(C(F)(F)F)c1 | – | – | · | · | · | – | ·
Nc1nc(N)c2cc(Sc3ccc(Cl)cc3)ccc2n1 | – | · | 85 | · | – | – | –
C#CCOCCOCCOCCNc1nc(N2CCN(C(=O)[C@H](CO)n3cc([C@@H](N)C(C)C)nn3)CC2)nc(N2CCN(C(=O)[C@H](CCCCN)n3cc([C@@H](N)[C@H](C)CC)nn3)CC2)n1 | – | – | 61 | – | – | – | –
COc1ccccc1CNc1nc(NCc2ccc(NC(C)=O)cc2)c2sccc2n1 | – | · | 50.8 | · | – | – | –
c1ccc2c(c1)C1=NCCN1c1ccccc1-2 | – | · | 81.7 | · | – | · | ?
c1cc(OCCCN2CCCCC2)ccc1CN1CCCCC1 | – | – | – | – | – | – | –
CC(=O)Nc1ccc2c(O)cc(S(=O)(=O)O)cc2c1 | – | – | – | – | – | – | ·
CNC(=O)C[C@H]1CC[C@H]2[C@@H](COC[C@H](O)CN2C(=O)Nc2cccc(OC)c2)O1 | · | · | – | · | – | – | ·
CCCCCCCCCCCCCCCC[n+]1cccc2ccccc21 | – | – | 90 | – | – | · | 32µM
CCCCc1nc2sc3c(SCCN(C)C)ncnc3c2c2c1CCC2 | – | – | 60 | – | – | · | –
CCS(=O)(=O)Nc1ccc2c(c1)C(=O)N(C)C[C@@H](OC)[C@@H](C)CN(C(=O)C1CC1)[C@H](C)CO2 | · | · | – | · | – | – | ·
CC1(C)CC(Nc2ccc(Nc3ccccc3)cc2)CC(C)(C)N1 | – | – | 100 | – | – | · | –
CC1(C)CC(NC(=O)c2ccc(Cl)c(S(=O)(=O)N(Cc3ccccc3)c3ccccc3)c2)CC(C)(C)N1 | – | – | 51 | – | – | – | –
C[C@H]1CN([C@@H](C)CO)C(=O)c2cccc(NC(=O)Nc3ccc(C(F)(F)F)cc3)c2O[C@@H]1CN(C)C(=O)Nc1ccc2c(c1)OCO2 | · | · | · | · | · | – | ·
O=C(N/N=C1\CCc2ccccc21)c1ccccc1O | – | – | · | – | · | · | ·
CC(C)C(NC(=O)C12CC3CC(CC(C3)C1)C2)C(=O)O (centres undefined) | – | – | · | – | · | – | ·
CC(=O)OC1C([N+]2(C)CCCCC2)C[C@H]2C3CC[C@H]4C[C@H](OC(C)=O)C([N+]5(C)CCCCC5)CC4(C)[C@H]3CCC12C (some centres undefined) | – | – | 50 | – | – | – | –
CCn1ccnc1CN1CCc2c([nH]c3ccccc23)C1CC(C)C (centres undefined) | – | – | – | · | – | · | ·
Cc1cc(-n2c(C)c3c(C)nnc(C)c3c2C)ccc1N | · | – | 65.9 | · | – | · | –
COc1ccc(OC)c(N/C(N)=N/c2nc(C)cc(C)n2)c1 | – | – | 50.0 | – | – | – | –
SMILES | PDI turbidity | CAL PDZ FP-1 | RAD52 inh | CAL PDZ FP-2 | ERp5 block | RAD54 branch | RAD52 DNA ctr
C=CC(=O)Nc1cccc(Oc2nc(Nc3ccc(N4CCN(C)CC4)cc3OC)ncc2Cl)c1 | · | · | 94.6 | · | – | · | –
Cc1ccc(NC(=O)CSc2nnc(CNC(=O)c3ccco3)o2)cc1 | – | – | – | – | – | · | ·
CN(C)CCN(C(=O)c1ccc2ccccc2c1)c1nc2cc3c(cc2s1)OCCO3 | – | – | 69 | – | – | – | –
C[C@@H]1CCCCO[C@H](CN(C)Cc2ccc(C(F)(F)F)cc2)[C@@H](C)CN([C@@H](C)CO)C(=O)c2cc(NS(=O)(=O)c3cn(C)cn3)ccc2O1 | · | · | – | · | – | – | ·
O=C(C[C@@H]1C=C[C@H](NC(=O)Nc2cc(F)ccc2F)[C@H](CO)O1)NCc1ccccn1 | · | · | – | · | – | – | ·
CCN(CC)CCC(=O)Nc1cccc2c1C(=O)c1ccccc1C2=O | – | – | 78.5 | · | – | 94.5 | 9.04µM
CCN(CC)c1ccc(C(=C2C=CC(=[N+](CC)CC)C=C2)c2ccc(N(CC)CC)cc2)cc1 | – | – | 52 | – | – | – | –
CC(=O)N1CCN(c2ccc(N)cc2)CC1 | – | – | 57.9 | – | – | – | –
CN(C)c1ccc(NC(=O)CN2CCC(NC(=O)C3CCCCC3)CC2)cc1 | – | – | 71.9 | · | – | · | –
C[C@@H]1CN([C@@H](C)CO)C(=O)c2cc(NS(=O)(=O)c3ccc(Cl)cc3)ccc2O[C@@H](C)CCCCO[C@H]1CN(C)Cc1ccccc1 | · | · | – | · | – | – | ·
CSC1SCC2C(=O)N(C)C(C(C)C)C(=O)OCC(NC(=O)c3cnc4ccccc4n3)C(=O)NC(C)C(=O)N(C)C1C(=O)N(C)C(C(C)C)C(=O)OCC(NC(=O)c1cnc3ccccc3n1)C(=O)NC(C)C(=O)N2C (centres undefined) | – | – | 72 | – | – | · | –
CCN1CCN(Cc2ccc(NC(=O)c3cc(NC(=O)c4cnnc5ccccc45)cc(OC)c3)cc2C(F)(F)F)CC1 | – | – | 70! | – | – | – | –
Fc1ccccc1-c1nc(NCCCN2CCOCC2)c2ccccc2n1 | – | – | – | – | – | · | ·
CN(C)C=Nc1ccc2nc3c(cc2c1)[nH]c1ccccc13 | – | – | 96 | – | – | · | 23µM
CCCCCCCCC[n+]1cccc2c3ccccc3ccc21 | – | – | · | – | · | · | ·
CNC[C@H]1Oc2ccc(NS(=O)(=O)c3c(C)noc3C)cc2C(=O)N([C@@H](C)CO)C[C@@H]1C | · | · | – | · | – | – | ·
COc1cc(-c2cnc3c(NC=O)cc(-c4ccc(N5CCN(C)CC5)cc4)cn23)cc(OC)c1OC | – | · | 70 | · | – | – | –
O=C(Nc1cccc(C(=O)O)c1)/C(=C/c1ccc([N+](=O)[O-])cc1)NC(=O)c1ccccc1 | – | – | – | · | – | – | ·
CN1/C(=C/C=C/c2n(C)c3cc([N+](=O)[O-])c([N+](=O)[O-])cc3[n+]2C)C(C)(C)c2ccccc21 | – | · | 61 | · | – | – | 38µM
